# According to ChEMBL document CHEMBL2331336, “Discovery and structure-activity relationship of 1,3-cyclohexyl amide derivatives as novel mGluR5 negative allosteric modulators” (Bioorg Med Chem Lett, 2013):
# Activity calls are given as the source filed them. The rule behind the calls is not given here.
# Key:
# [1] = Kinetic solubility of the compound in potassium phosphate buffer after 4 hrs; assay type: physicochemical; details: read-out: Kinetic_solubility
# In short: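 Kinetic solubility: compound from 10 mM DMSO stock diluted into 25 mM potassium phosphate buffer and shaken 4 h. Supernatant analyzed by UPLC with PDA detection at 254 nm.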
# [2] = tested on: Liver microsomes; test: Intrinsic clearance in rat liver microsomes; assay type: ADME, Microsome
# [3] = Plasma protein binding in human; assay type: ADME, cell-free; details: read-out: PPB (converted)
# [4] = tested on: Liver; test: Intrinsic clearance in mouse liver microsomes; assay type: ADME, Microsome
# [5] = tested on: Liver microsomes; test: Intrinsic clearance in human liver microsomes; assay type: ADME, Microsome; parameters: unit not given here
# [6] = molecular target: T1, Metabotropic glutamate receptor 1 (Rattus norvegicus, UniProt P23385); test: Agonist activity at rat mGluR1 expressed in HEK293 cells assessed as Ca2+ mobilization by FLIPR assay; assay type: functional, cell-based
# In short: (§1)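 Rat mGluR1 stably in HEK293 cells (1.5% calf serum medium), seeded 24 h earlier, Fluo-4 loaded 1 h at 37 °C in HBSS/HEPES pH 7.4 with probenecid. Curves fitted with Hill equation.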
# [7] = molecular target: T1, Metabotropic glutamate receptor 1; test: Antagonist activity at rat mGluR1 expressed in HEK293 cells assessed as inhibition of Ca2+ mobilization by FLIPR assay; assay type: functional, cell-based; in short: as §1
# [8] = molecular target: T2, Metabotropic glutamate receptor 5 (Homo sapiens, UniProt P41594); test: Displacement of [3H]-ABP688 from human mGluR5 expressed in HEK293 cells after 60 mins by scintillation counting; assay type: cell-based
# [9] = molecular target: T2, Metabotropic glutamate receptor 5; test: Antagonist activity at human mGluR5 expressed in HEK293 cells assessed as inhibition of Ca2+ mobilization by FLIPR assay; assay type: functional, cell-based
# [10] = tested on: Mus musculus; test: Anxiolytic-like activity in mouse at 30 mg/kg, sc measured after 1 hr by marble burying test; assay type: functional, organism-based; parameters: dose 30 mg/kg
# In short: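 Male CD-1 mice, n = 12 per group, given 3, 10 or 30 mg/kg sc in 20% HPβCD (5 mL/kg); buspirone 10 mg/kg sc in water as positive control. Mice were placed singly in cages for a 30 min session, and marbles buried out of 20 were counted. One-way ANOVA with Dunnett's test.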
# [11] = Ratio of fraction unbound in brain to plasma of CD-1 mouse brain at 10 mg/kg, sc at 1 hr; assay type: ADME, organism-based; parameters: dose 10 mg/kg, route subcutaneous; details: in vivo
# In short: (§2)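 CD-1 mice (n = 2), 10 mg/kg SC in 20% hydroxypropyl-β-cyclodextrin in water. Brain and plasma sampled at 1 h; averages reported. Quantification limits were 2 ng/g for brain and 2 ng/mL for plasma. Kupp is the ratio of unbound brain to unbound plasma concentration.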
# [12] = Ratio of drug uptake in brain to plasma of CD-1 mouse at 10 mg/kg, po at 1 hr; assay type: ADME, organism-based; parameters: dose 10 mg/kg, route oral; details: read-out: BPR
# [13] = Plasma concentration in CD-1 mouse at 10 mg/kg, po at 1 hr; assay type: ADME, organism-based; parameters: dose 10 mg/kg, route oral
# [14] = Drug uptake in CD-1 mouse brain at 10 mg/kg, po at 1 hr; assay type: ADME, organism-based; parameters: dose 10 mg/kg, route oral; details: read-out: Drug uptake
# [15] = Ratio of drug uptake in brain to plasma of CD-1 mouse at 10 mg/kg, sc at 1 hr; assay type: ADME, organism-based; parameters: dose 10 mg/kg, route subcutaneous; details: read-out: BPR; in short: as §2
# [16] = Drug uptake in CD-1 mouse brain at 10 mg/kg, sc at 1 hr; assay type: ADME, organism-based; parameters: dose 10 mg/kg, route subcutaneous; details: read-out: Drug uptake; in short: as §2
# [17] = Plasma concentration in CD-1 mouse at 10 mg/kg, sc at 1 hr; assay type: ADME, organism-based; parameters: dose 10 mg/kg, route subcutaneous; in short: as §2
# [18] = tested on: Plasma; test: Fraction unbound in mouse plasma; assay type: ADME, cell-free
# [19] = Fraction unbound in mouse brain; assay type: ADME, tissue-based
# [20] = Partition co-efficient, log D at pH 7.4 of the compound by shake flask method; assay type: physicochemical; details: buffer
# T1 sequence (P23385 whole entry): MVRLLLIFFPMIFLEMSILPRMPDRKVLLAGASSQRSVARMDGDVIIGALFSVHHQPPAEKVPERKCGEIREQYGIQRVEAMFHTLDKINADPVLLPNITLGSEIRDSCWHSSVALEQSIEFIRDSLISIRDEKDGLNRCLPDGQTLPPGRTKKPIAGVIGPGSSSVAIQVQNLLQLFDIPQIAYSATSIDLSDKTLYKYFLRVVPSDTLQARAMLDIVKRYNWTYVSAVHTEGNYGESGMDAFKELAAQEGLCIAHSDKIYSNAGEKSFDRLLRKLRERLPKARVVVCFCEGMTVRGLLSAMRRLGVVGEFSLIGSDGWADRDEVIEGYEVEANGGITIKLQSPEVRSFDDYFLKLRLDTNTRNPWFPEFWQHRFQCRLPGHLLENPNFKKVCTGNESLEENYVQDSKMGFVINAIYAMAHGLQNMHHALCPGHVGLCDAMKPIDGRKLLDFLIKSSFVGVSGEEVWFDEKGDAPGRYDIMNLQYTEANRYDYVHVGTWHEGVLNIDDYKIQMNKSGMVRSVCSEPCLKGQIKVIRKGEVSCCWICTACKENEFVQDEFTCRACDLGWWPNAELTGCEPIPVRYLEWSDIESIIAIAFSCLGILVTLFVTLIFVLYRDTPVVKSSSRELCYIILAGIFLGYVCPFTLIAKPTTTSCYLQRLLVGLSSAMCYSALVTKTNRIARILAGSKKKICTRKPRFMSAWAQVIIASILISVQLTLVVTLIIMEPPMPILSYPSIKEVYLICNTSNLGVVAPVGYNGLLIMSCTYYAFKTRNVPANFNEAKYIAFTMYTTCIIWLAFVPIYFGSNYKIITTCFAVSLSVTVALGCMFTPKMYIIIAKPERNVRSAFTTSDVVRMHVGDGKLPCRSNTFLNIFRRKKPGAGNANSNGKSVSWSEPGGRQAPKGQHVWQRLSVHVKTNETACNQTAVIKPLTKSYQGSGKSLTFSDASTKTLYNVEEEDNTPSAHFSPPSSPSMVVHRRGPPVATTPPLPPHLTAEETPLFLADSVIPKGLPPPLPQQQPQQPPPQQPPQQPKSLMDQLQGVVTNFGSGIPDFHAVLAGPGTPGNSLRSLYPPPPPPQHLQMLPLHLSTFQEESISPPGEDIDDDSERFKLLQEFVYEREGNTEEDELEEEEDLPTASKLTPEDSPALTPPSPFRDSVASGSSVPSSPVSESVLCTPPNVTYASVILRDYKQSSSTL
# T2 sequence (P41594 whole entry): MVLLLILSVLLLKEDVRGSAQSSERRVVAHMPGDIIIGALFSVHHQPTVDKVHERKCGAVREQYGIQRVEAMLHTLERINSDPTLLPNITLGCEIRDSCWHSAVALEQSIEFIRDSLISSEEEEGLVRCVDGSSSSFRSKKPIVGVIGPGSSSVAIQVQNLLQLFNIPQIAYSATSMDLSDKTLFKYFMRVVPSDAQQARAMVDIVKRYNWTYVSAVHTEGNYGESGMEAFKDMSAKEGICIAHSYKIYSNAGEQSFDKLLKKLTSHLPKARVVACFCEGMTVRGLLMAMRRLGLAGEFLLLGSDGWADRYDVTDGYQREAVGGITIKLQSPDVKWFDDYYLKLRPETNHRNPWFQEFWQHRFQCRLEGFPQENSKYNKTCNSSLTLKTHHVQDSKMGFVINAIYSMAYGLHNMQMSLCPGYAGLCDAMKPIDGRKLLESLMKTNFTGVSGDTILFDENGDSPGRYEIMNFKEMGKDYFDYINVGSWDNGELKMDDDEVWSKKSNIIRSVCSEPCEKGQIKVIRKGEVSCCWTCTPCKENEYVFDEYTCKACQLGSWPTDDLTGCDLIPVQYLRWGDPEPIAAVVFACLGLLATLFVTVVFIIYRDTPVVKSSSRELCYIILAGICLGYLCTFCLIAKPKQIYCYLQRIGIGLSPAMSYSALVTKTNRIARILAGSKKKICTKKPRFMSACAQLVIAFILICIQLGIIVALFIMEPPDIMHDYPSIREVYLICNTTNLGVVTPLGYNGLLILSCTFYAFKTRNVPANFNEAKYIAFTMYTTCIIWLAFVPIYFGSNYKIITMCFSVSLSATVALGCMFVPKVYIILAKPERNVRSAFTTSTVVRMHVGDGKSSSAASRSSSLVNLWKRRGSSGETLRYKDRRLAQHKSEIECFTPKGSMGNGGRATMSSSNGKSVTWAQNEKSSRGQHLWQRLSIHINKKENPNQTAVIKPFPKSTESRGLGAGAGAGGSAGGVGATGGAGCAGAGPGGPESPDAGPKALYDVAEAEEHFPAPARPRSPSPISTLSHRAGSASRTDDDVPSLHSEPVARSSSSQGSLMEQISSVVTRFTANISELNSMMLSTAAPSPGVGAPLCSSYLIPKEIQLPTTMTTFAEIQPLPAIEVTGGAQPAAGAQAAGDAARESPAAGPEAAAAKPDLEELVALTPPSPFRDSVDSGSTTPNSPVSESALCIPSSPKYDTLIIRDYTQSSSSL
SMILES,IC50 [9],further results
N#Cc1cccc(C(=O)N[C@@H]2CCC[C@@H](NC(=O)c3ccccn3)C2)c1,231 nM,solubility kinetic at 4 h [1]: 240 µM; Intrinsic clearance [2]: 8.3 mL/min; fraction unbound [3]: 0.157; Intrinsic clearance [4]: 1.8 mL/min; Intrinsic clearance [5]: 0.5; EC50 [6]: > 10000 nM; IC50 [7]: > 10000 nM; Ki [8]: 1270 nM
O=C(N[C@H]1CCC[C@H](NC(=O)C2CCCCC2)C1)c1cccc(Cl)c1 (relative stereo),857 nM,–
O=C(N[C@@H]1CCC[C@@]2(CN=C(c3cccc(Cl)c3)O2)C1)c1ccccn1,2910 nM,–
O=C(N[C@@H]1CCC[C@@H](C(=O)Nc2ccccn2)C1)c1cccc(Cl)c1,5000 nM,–
CN(C(=O)c1cccc(Cl)c1)C1CCCC(N(C)C(=O)c2cccc(Cl)c2)C1 (configuration not stated),> 10000 nM,–
Cc1cccc(C(=O)N[C@@H]2CCC[C@@]3(CN=C(c4cccc(Cl)c4)O3)C2)n1,5230 nM,–
Cc1cccc(C(=O)N[C@H]2CCC[C@@]3(CN=C(c4cccc(Cl)c4)O3)C2)n1 (relative stereo),1510 nM,–
O=C(Cc1ccccn1)N[C@H]1CCC[C@H](NC(=O)c2cccc(Cl)c2)C1 (relative stereo),> 10000 nM,–
O=C(N[C@H]1CCC[C@H](NC(=O)c2cccc(F)c2)C1)c1cccc(F)c1,593 nM,–
Cc1cccc(C(=O)N[C@@H]2CCC[C@@]3(CN=C(c4cccc(Cl)c4)O3)C2)n1 (relative stereo),72 nM,–
O=C(N[C@H]1CCC[C@H](NC(=O)c2ccccc2F)C1)c1cccc(Cl)c1 (relative stereo),175 nM,Ki [8]: 760 nM
Cc1cccc(C(=O)N[C@H]2CCC[C@]3(CN=C(c4cccc(Cl)c4)O3)C2)n1,23 nM,Activity [10]: Active; Ratio [11]: 1.1; Kp at 1 h [12]: 0.5; concentration at 1 h [13]: 17 nM; concentration at 1 h [14]: 9 nM; Kp at 1 h [15]: 0.8; concentration at 1 h [16]: 910 nM; concentration at 1 h [17]: 1180 nM; Cp(f) [18]: 0.2%; fraction unbound [19]: 0.003; Intrinsic clearance [2]: 48 mL/min; Intrinsic clearance [4]: 12.5 mL/min; Intrinsic clearance [5]: 13; EC50 [6]: > 10000 nM; IC50 [7]: > 10000 nM
O=C(NC1CCCC2(CN=C(c3cccc(Cl)c3)O2)C1)c1cccnc1 (mixture of isomers),> 10000 nM,–
O=C(N[C@@H]1CCC[C@H](NC(=O)c2ccccn2)C1)c1cccc(Cl)c1 (relative stereo),1510 nM,–
CN(C(=O)c1cccc(Cl)c1)C1CCCC(NC(=O)c2cccc(Cl)c2)C1 (configuration not stated),> 10000 nM,–
Cc1ccnc(C(=O)N[C@H]2CCC[C@H](NC(=O)c3cccc(Cl)c3)C2)c1 (relative stereo),3400 nM,–
N#Cc1cccc(C(=O)NC2CCCC(NC(=O)c3ccccn3)C2)c1 (racemic),531 nM,Ki [8]: 1540 nM
O=C(N[C@H]1CCC[C@H](C(=O)Nc2cccc(Cl)c2)C1)c1ccccn1,468 nM,–
N#Cc1cccc(C(=O)N[C@H]2CCC[C@H](NC(=O)c3ccccn3)C2)c1,> 10000 nM,–
O=C(N[C@H]1CCC[C@H](NC(=O)c2cccc(Cl)c2)C1)c1ccc(F)cc1 (relative stereo),194 nM,Ki [8]: 492 nM
N#Cc1cccc(C(=O)N[C@@H]2CCC[C@H](NC(=O)c3ccccn3)C2)c1 (relative stereo),> 10000 nM,–
O=C(NC1CCCC2(CN=C(c3cccc(Cl)c3)O2)C1)c1ccncc1 (mixture of isomers),> 10000 nM,–
Cc1cccc(C(=O)N[C@H]2CCC[C@H](NC(=O)c3ccccn3)C2)c1 (relative stereo),1000 nM,–

SMILES,IC50 [9],further results
O=C(N[C@H]1CCC[C@H](NC(=O)c2ccccn2)C1)c1cccc(Cl)c1,> 10000 nM,–
O=C(N[C@H]1CCC[C@H](NC(=O)c2cccc(Cl)c2)C1)c1ccncc1 (relative stereo),300 nM,Ki [8]: 445 nM
COc1cccc(C(=O)N[C@H]2CCC[C@H](NC(=O)c3cccc(Cl)c3)C2)c1 (relative stereo),789 nM,–
O=C(N[C@H]1CCC[C@H](NC(=O)c2cccc(Cl)c2)C1)c1cccnc1 (relative stereo),612 nM,–
O=C(N[C@H]1CCC[C@H](NC(=O)c2cccc(Cl)c2)C1)c1ccccc1 (relative stereo),228 nM,Ki [8]: 672 nM
O=C(NC1CCCC(NC(=O)c2cccc(Cl)c2)C1)c1cccc(F)c1 (racemic),86 nM,Ki [8]: 320 nM
O=C(N[C@H]1CCC[C@H](NC(=O)c2cnccn2)C1)c1cccc(Cl)c1 (relative stereo),1370 nM,–
O=C(N[C@H]1CCC[C@H](NC(=O)c2cccc(Cl)c2)C1)c1cccc(F)c1,9600 nM,–
N#Cc1cccc(C(=O)N[C@@H]2CCC[C@@H](C(=O)Nc3ccccn3)C2)c1,> 10000 nM,–
O=C(NC1CCCC(NC(=O)c2cccc(Cl)c2)C1)c1cccc(Cl)c1 (mixture of isomers),139 nM,–
O=C(N[C@@H]1CCC[C@@H](NC(=O)c2cccc(Cl)c2)C1)c1cccc(F)c1,59 nM,logD [20]: > 5; solubility kinetic at 4 h [1]: 5.4 µM; Intrinsic clearance [2]: 9.4 mL/min; fraction unbound [3]: 0.039; Intrinsic clearance [5]: 0.8; EC50 [6]: > 10000 nM; IC50 [7]: 2100 nM; Ki [8]: 211 nM
CN(C)c1cccc(C(=O)N[C@H]2CCC[C@H](NC(=O)c3cccc(Cl)c3)C2)c1 (relative stereo),> 10000 nM,–
Cc1cccc(C(=O)N[C@H]2CCC[C@H](NC(=O)c3cccc(Cl)c3)C2)n1 (racemic),290 nM,Ki [8]: 582 nM
O=C(N[C@H]1CCC[C@H](NC(=O)c2ccccn2)C1)c1ccccn1,1150 nM,–
N#Cc1cccnc1C(=O)NC1CCCC(NC(=O)c2cccc(Cl)c2)C1 (mixture of isomers),671 nM,Ki [8]: 1250 nM
O=C(NC1CCCC2(CN=C(c3cccc(Cl)c3)O2)C1)c1ccccn1 (mixture of isomers),647 nM,Ki [8]: 30 nM
Cc1cccnc1C(=O)N[C@H]1CCC[C@H](NC(=O)c2cccc(Cl)c2)C1 (relative stereo),7840 nM,–
COc1cccc(C(=O)NC2CCCC(NC(=O)c3ccccn3)C2)c1 (mixture of isomers),> 10000 nM,–
O=C(N[C@H]1CCC[C@H](NC(=O)c2ncccn2)C1)c1cccc(Cl)c1 (relative stereo),425 nM,Ki [8]: 3790 nM
CN(C)c1ccc(C(=O)N[C@H]2CCC[C@H](NC(=O)c3cccc(Cl)c3)C2)cc1,473 nM,–
O=C(NC1CCCC(NC(=O)c2ccccn2)C1)c1cccc(Cl)c1 (racemic),314 nM,–
COc1ccc(C(=O)N[C@H]2CCC[C@H](NC(=O)c3cccc(Cl)c3)C2)cc1 (relative stereo),266 nM,Ki [8]: 674 nM
